Activity calls are given as the source filed them.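 Rule for the calls: active = fitted OD600 growth curve drops 35% below untreated wells at up to twice the top tested dose; inconclusive = flat curve with 30 to 70% drop, or poor fit; inactive = the rest, including rising growth signal.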

The test system of experiment [1] is P. aeruginosa PAK growth with EDDHA, OD600, 28 h. As to the kind of experiment: P. aeruginosa PAK growth delay under chelation, dose response, whole organism, PAK strain, OD600, EDDHA, dry powder, set 3 (AID 624073). In a few lines: (§1)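 Compound: dose-response series, final compound range 100 µM down to 15 nM / Test system: Pseudomonas aeruginosa PAK wild-type strain, whole bacterial cells / Timing: 28 h exposure at 30 °C / Also added: iron chelator EDDHA at 2 µM in the medium / Buffer or medium: Succinate-based M9 minimal medium adjusted to pH 7.0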

Experiment in experiment [2]: as above
As to conditions: P. aeruginosa PAK growth with EDDHA, OD600, 28 h; at 100 µM (top of the series). In a few lines: as §1

On to `N#CC(c1ccc(F)cc1)c1cccc(C(F)(F)F)n1` (stereo unspecified), for which the AC35 in experiment [1] is 15.4 µM. On to `N#CC(c1ccc(Cl)cc1)c1cccc(C(F)(F)F)n1` (stereo unspecified), for which the AC35 in experiment [1] was 12.8 µM. For `N#CC(c1ccc(Cl)cc1)c1ccc(Cl)cn1` (stereo unspecified), the AC35 in experiment [1] is 87.7 µM.

Consider `N#CC(c1ccc(Cl)cc1)c1ncccc1Cl` (stereo unspecified), for which the AC35 in experiment [1] is 77.8 µM. Regarding `COCCNC(C#N)c1ccc(Cl)cc1` (stereo unspecified), the activity change, negative = inhibition in experiment [2] was -2.37% (inactive). Consider `N#CC(c1cccc(C(F)(F)F)n1)c1ccc(Cl)cc1F` (stereo unspecified), for which, in experiment [1], the AC35 was 13.7 µM. Still for that read-out and setting: in the case of `N#CC(c1ccc(Cl)cc1)c1cccc(Cl)n1` (stereo unspecified) it was 40.9 µM; in that of `CCCCC(c1ccc(Cl)cc1)c1nn[nH]n1` (stereo unspecified), > 100 µM (inactive).

For `N#CC(c1cccc(Cl)n1)c1ccc(Cl)cc1F` (stereo unspecified), the AC35 in experiment [1] is 47.5 µM.

Regarding `CCCCC(C#N)c1ccc(F)cn1` (stereo unspecified), in experiment [2], the activity change, negative = inhibition is -13.8% (inactive).

On to `COCCC(C#N)c1ccc(F)cc1` (stereo unspecified), for which the activity change, negative = inhibition in experiment [2] is 1.49% (inactive).

The values are drawn from PubChem BioAssay AID624073 (Broad Institute, 2012).
